Source: ChEMBL document CHEMBL1133934, “Metabolic stabilization of benzylidene ketal M(2) muscarinic receptor antagonists via halonaphthoic acid substitution” (Bioorg Med Chem Lett, 2001)

Key:
[1] = biological target: T1, Muscarinic acetylcholine receptor M2 (Homo sapiens, UniProt P08172); assay: Antagonistic activity against muscarinic acetylcholine receptor M2; assay type: functional
T1 sequence (P08172 whole entry): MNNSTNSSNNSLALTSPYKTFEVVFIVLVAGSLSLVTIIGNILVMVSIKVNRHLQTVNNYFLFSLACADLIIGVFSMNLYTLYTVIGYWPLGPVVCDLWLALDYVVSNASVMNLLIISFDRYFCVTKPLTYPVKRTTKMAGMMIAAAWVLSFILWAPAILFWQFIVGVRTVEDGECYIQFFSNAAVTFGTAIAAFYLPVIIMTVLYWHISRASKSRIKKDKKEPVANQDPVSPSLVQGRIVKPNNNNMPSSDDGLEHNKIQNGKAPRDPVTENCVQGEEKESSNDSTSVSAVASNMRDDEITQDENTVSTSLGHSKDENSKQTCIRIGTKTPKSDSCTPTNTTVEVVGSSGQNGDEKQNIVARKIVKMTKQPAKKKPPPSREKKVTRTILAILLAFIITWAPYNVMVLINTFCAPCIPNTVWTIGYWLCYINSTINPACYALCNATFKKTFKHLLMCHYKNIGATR
Summary of the method: (§1)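 Muscarinic receptor binding by a method described elsewhere; values are the mean of duplicates (SEM < 15%), each determination performed at least twice. Selectivity expressed as the ratio of M1 or M3 to M2 binding.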

Rattus norvegicus = assay: Percent of Acetylcholine (ACh) released above baseline in rat striatum at the dose of 10 mg/kg p.o. (0-2h); assay type: functional; conditions: route oral
Summary of the method: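 Rats dosed orally at 10 mg/kg in 20% HPβCD; microdialysis of striatum measuring ACh release over the 2 h experiment. Stimulation judged against pre-injection baseline, significance p < 0.05 by Duncan's multiple range statistic.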

[2] = biological target: T1, Muscarinic acetylcholine receptor M2; assay: Antagonistic activity against Muscarinic acetylcholine receptor M2; assay type: functional; summary of the method: as §1
[3] = biological target: Muscarinic acetylcholine receptors; M2 & M3 (Homo sapiens) (UniProt P20309+P08172); assay: Selectivity ratio of M3 muscarinic receptor to that of M2 muscarinic receptor; assay type: protein assay; summary of the method: as §1
[4] = biological target: Muscarinic acetylcholine receptors; M1 & M2 (Homo sapiens) (UniProt P11229+P08172); assay: Selectivity ratio of M1 muscarinic receptor to that of M2 muscarinic receptor; assay type: protein assay; summary of the method: as §1
[5] = Pharmacokinetic property at the dose of 10 mg/kg (20% HPbetaCD) concentration in rat (0 to 6 hr) p.o.; conditions: in vivo, po

Chain of Muscarinic acetylcholine receptors; M1 & M2 (Homo sapiens) (P11229 whole entry, looked up, one chain of several): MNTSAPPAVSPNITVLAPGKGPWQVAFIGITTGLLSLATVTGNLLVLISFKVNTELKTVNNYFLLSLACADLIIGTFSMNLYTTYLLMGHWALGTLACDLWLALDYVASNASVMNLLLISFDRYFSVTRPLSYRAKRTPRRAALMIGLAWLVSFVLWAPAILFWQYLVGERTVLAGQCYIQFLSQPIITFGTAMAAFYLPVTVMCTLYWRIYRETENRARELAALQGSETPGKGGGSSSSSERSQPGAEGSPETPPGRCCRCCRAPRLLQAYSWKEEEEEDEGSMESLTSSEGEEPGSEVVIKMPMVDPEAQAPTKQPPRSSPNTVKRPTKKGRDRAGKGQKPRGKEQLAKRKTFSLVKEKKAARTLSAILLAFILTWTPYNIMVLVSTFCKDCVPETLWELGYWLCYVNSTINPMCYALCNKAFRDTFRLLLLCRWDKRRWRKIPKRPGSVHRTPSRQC
Chain of Muscarinic acetylcholine receptors; M2 & M3 (Homo sapiens) (P20309 whole entry, looked up, one chain of several): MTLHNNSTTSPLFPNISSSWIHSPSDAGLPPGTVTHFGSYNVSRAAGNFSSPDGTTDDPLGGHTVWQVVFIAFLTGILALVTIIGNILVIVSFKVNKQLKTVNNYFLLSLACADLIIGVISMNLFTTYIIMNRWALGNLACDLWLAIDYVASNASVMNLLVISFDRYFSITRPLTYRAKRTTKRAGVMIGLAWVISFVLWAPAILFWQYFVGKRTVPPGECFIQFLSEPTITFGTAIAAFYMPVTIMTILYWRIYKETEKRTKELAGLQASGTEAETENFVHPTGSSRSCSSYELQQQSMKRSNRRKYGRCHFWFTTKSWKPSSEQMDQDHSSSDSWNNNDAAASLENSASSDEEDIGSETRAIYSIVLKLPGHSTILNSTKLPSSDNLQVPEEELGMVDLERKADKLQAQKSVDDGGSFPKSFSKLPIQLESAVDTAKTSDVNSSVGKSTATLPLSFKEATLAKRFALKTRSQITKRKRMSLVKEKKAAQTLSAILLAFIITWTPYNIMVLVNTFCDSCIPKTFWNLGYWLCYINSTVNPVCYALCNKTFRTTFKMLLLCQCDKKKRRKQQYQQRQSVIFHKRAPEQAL

Row | Ki [1] [nM] | Ki [2] [nM] | SMILES | MD (Rattus norvegicus) [%] | also measured
1 | 0.14 |  | COc1ccc(S(=O)(=O)c2ccc(C3(C4CCN(C5CCN(C(=O)c6cccc7ccccc67)CC5)CC4)OCCO3)cc2)cc1 |  | 
2 |  | 0.29 | COc1ccc(S(=O)(=O)c2ccc(C3(C4CCN(C5CCN(C(=O)c6cccc7c(F)ccc(F)c67)CC5)CC4)OCCO3)cc2)cc1 | 120 | 
3 |  | 33.3 | CCCS(=O)(=O)N1CCC(N2CCC(C3(c4ccc(S(=O)(=O)c5ccc(OC)cc5)cc4)OCCO3)CC2)CC1 |  | Selectivity ratio [3]: 25.3; Selectivity ratio [4]: 18.3
4 | 1.4 |  | COc1ccc(S(=O)(=O)c2ccc(C3(C4CCN(C5CCN(C(=O)c6cccc7cc(Cl)ccc67)CC5)CC4)OCCO3)cc2)cc1 |  | 
5 |  | 0.23 | COc1ccc(S(=O)(=O)c2ccc(C3(C4CCN(C5CCN(C(=O)c6cccc7c(F)cc(F)cc67)CC5)CC4)OCCO3)cc2)cc1 | 133 | AUC at 6 h [5]: 367 ng·h/mL
6 |  | 0.99 | COc1ccc(S(=O)(=O)c2ccc(C3(C4CCN(C5CCN(C(=O)c6cccc7cccc(F)c67)CC5)CC4)OCCO3)cc2)cc1 |  | 
7 | 0.51 |  | COc1ccc(S(=O)(=O)c2ccc(C3(C4CCN(C5CCN(C(=O)c6ccc(F)c7ccccc67)CC5)CC4)OCCO3)cc2)cc1 | 180 | 
8 |  |  | CCCS(=O)(=O)N1CCC(N2CCC(C3(c4ccc(S(=O)(=O)c5ccc6c(c5)OCO6)cc4)OCCO3)CC2)CC1 |  | Selectivity ratio [3]: 93; Selectivity ratio [4]: 102
9 | 0.51 |  | COc1ccc(S(=O)(=O)c2ccc(C3(C4CCN(C5CCN(C(=O)c6cccc7c(Br)cccc67)CC5)CC4)OCCO3)cc2)cc1 | 125 | AUC at 6 h [5]: 702 ng·h/mL
10 | 1.2 |  | COc1ccc(S(=O)(=O)c2ccc(C3(C4CCN(C5CCN(C(=O)c6cccc7ccc(F)cc67)CC5)CC4)OCCO3)cc2)cc1 |  | 
11 | 0.81 |  | COc1ccc(S(=O)(=O)c2ccc(C3(C4CCN(C5CCN(C(=O)c6cccc7cc(F)ccc67)CC5)CC4)OCCO3)cc2)cc1 |  | 
12 | 0.2 |  | COc1ccc(S(=O)(=O)c2ccc(C3(C4CCN(C5CCN(C(=O)c6cccc7c(F)cccc67)CC5)CC4)OCCO3)cc2)cc1 | 140 | AUC at 6 h [5]: 130 ng·h/mL
